The source of these data is ChEMBL document CHEMBL3351612, “Merremins A-G, resin glycosides from Merremia hederacea with multidrug resistance reversal activity” (J Nat Prod, 2014).

The nature of data set [1]: Multidrug resistance reversal activity in human KB/VCR cells assessed as reduction in vinblastine IC50 at 25 uM incubated for 72 hrs by sulforhodamine B assay relative to untreated control. It counts as functional. In short, it runs like this: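 KB/VCR cells seeded 24 h, then given vinblastine serial dilutions (0.125–1 μM) with or without 25 μM sample for 72 h at 37 °C, 5% CO2. Cells fixed in 10% TCA (4 °C, 1 h), stained 15 min with 0.4% SRB in 1% HOAc, dye dissolved in 10 mM Tris base, A510 read. Fold reversal = IC50 of drug alone / IC50 with sample.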
(Sulforhodamine B stains cellular protein and so reports cell mass.)

Data set [2] in a line: Toxicity against human KB/VCR cells assessed as inhibition of cell growth at 25 uM incubated for 72 hrs by sulforhodamine B assay. It counts as cell-based. The following applies: read-out: GI.

Turning to `CCCCC[C@H]1CCCCCCCCCC(=O)O[C@H]2[C@H](O[C@H]3[C@H](O1)O[C@H](C)[C@H](O)[C@@H]3OC(C)=O)O[C@@H](C)[C@H](O[C@@H]1O[C@@H](C)[C@H](O[C@@H]3O[C@@H](C)[C@H](OC(=O)[C@@H](C)CC)[C@@H](O)[C@H]3O)[C@@H](O[C@@H]3O[C@H](CO)[C@@H](O)[C@H](O)[C@H]3O)[C@H]1OC(=O)[C@@H](C)CC)[C@H]2O`, the “Ratio IC50” value in data set [1] is on record as 2.3. In data set [2], the inhibition at 72 h, 25 µM is 0.91%. In the case of `CCCCCCCC(=O)O[C@H]1[C@H](O[C@@H]2[C@@H](O)[C@H]3OC(=O)CCCCCCCCC[C@H](CCCCC)O[C@@H]4O[C@H](C)[C@H](OC(C)=O)[C@H](O)[C@H]4O[C@@H]3O[C@H]2C)O[C@@H](C)[C@H](O[C@@H]2O[C@@H](C)[C@H](OC(=O)[C@@H](C)CC)[C@@H](O)[C@H]2O)[C@H]1O[C@@H]1O[C@H](CO)[C@@H](O)[C@H](O)[C@H]1O`, in data set [2], the inhibition at 72 h, 25 µM is 93.8%. Same read-out and setting: the value for `CCCCC[C@H]1CCCCCCCCCC(=O)O[C@H]2[C@H](O[C@H]3[C@H](O1)O[C@H](C)[C@H](OC(C)=O)[C@@H]3O)O[C@@H](C)[C@H](O[C@@H]1O[C@@H](C)[C@H](O[C@@H]3O[C@@H](C)[C@H](OC(=O)[C@@H](C)CC)[C@@H](O)[C@H]3O)[C@@H](O[C@@H]3O[C@H](CO)[C@@H](O)[C@H](O)[C@H]3O)[C@H]1OC(=O)[C@@H](C)CC)[C@H]2O` was 97.8%. Take `CCCCCCCCCC(=O)O[C@H]1[C@H](O[C@@H]2[C@@H](O)[C@H]3OC(=O)CCCCCCCCC[C@H](CCCCC)O[C@@H]4O[C@H](C)[C@H](OC(C)=O)[C@H](O)[C@H]4O[C@@H]3O[C@H]2C)O[C@@H](C)[C@H](O[C@@H]2O[C@@H](C)[C@H](OC(=O)[C@@H](C)CC)[C@@H](O)[C@H]2O)[C@H]1O[C@@H]1O[C@H](CO)[C@@H](O)[C@H](O)[C@H]1O`: the inhibition at 72 h, 25 µM in data set [2] is 96.6%. Regarding `CCCCC[C@H]1CCCCCCCCCC(=O)O[C@H]2[C@@H](O)[C@H](O[C@H]3[C@H](O1)O[C@H](C)[C@H](O)[C@@H]3O)O[C@@H](C)[C@@H]2O[C@@H]1O[C@@H](C)[C@H](O[C@@H]2O[C@@H](C)[C@H](O)[C@@H](O)[C@H]2O)[C@@H](O[C@@H]2O[C@H](CO)[C@@H](O)[C@H](O)[C@H]2O)[C@H]1OC(=O)[C@@H](C)CC`, the “Ratio IC50” value in data set [1] turned out to be 15.8. For the same compound, in data set [2], the inhibition at 72 h, 25 µM is -0.08%. The corresponding values for `CCCCC[C@@H](CCCCCCCCCC(=O)OC)O[C@@H]1O[C@H](C)[C@H](O)[C@H](O)[C@H]1O[C@@H]1O[C@@H](C)[C@H](O[C@@H]2O[C@@H](C)[C@H](O[C@@H]3O[C@@H](C)[C@H](OC(=O)[C@@H](C)CC)[C@@H](O)[C@H]3O)[C@@H](O[C@@H]3O[C@H](CO)[C@@H](O)[C@H](O)[C@H]3O)[C@H]2O)[C@@H](O)[C@H]1O` are 2.5 and 0.23%. In the case of `CCCCCCCCCC(=O)O[C@H]1[C@H](O[C@@H]2[C@@H](O)[C@H]3OC(=O)CCCCCCCCC[C@H](CCCCC)O[C@@H]4O[C@H](C)[C@H](O)[C@H](O)[C@H]4O[C@@H]3O[C@H]2C)O[C@@H](C)[C@H](O[C@@H]2O[C@@H](C)[C@H](OC(=O)[C@@H](C)CC)[C@@H](O)[C@H]2O)[C@H]1O[C@@H]1O[C@H](CO)[C@@H](O)[C@H](O)[C@H]1O`, the inhibition at 72 h, 25 µM in data set [2] is 96.7%.

With `CCCCC[C@H]1CCCCCCCCCC(=O)O[C@H]2[C@@H](O)[C@H](O[C@H]3[C@H](O1)O[C@H](C)[C@H](O)[C@@H]3O)O[C@@H](C)[C@@H]2O[C@@H]1O[C@@H](C)[C@H](O[C@@H]2O[C@@H](C)[C@H](OC(=O)[C@@H](C)CC)[C@@H](OC(=O)/C=C/c3ccccc3)[C@H]2O)[C@@H](O[C@@H]2O[C@H](CO)[C@@H](O)[C@H](O)[C@H]2O)[C@H]1OC(=O)[C@@H](C)CC`, the inhibition at 72 h, 25 µM in data set [2] amounted to 91.1%. On the same count and under the same terms, next, `CCCCC[C@H]1CCCCCCCCCC(=O)O[C@H]2[C@H](O[C@H]3[C@H](O1)O[C@H](C)[C@H](O)[C@@H]3O)O[C@@H](C)[C@H](O[C@@H]1O[C@@H](C)[C@H](O[C@@H]3O[C@@H](C)[C@H](OC(=O)[C@@H](C)CC)[C@@H](O)[C@H]3O)[C@@H](O[C@@H]3O[C@H](CO)[C@@H](O)[C@H](O)[C@H]3O)[C@H]1OC(=O)[C@@H](C)CC)[C@H]2O` [MURUCOIDIN IV]: 97.5%. On to `CCCCC[C@H]1CCCCCCCCCC(=O)O[C@H]2[C@@H](O)[C@H](O[C@H]3[C@H](O1)O[C@H](C)[C@H](O)[C@@H]3O)O[C@@H](C)[C@@H]2O[C@@H]1O[C@@H](C)[C@H](O[C@@H]2O[C@@H](C)[C@H](OC(=O)[C@@H](C)CC)[C@@H](O)[C@H]2O)[C@@H](O[C@@H]2O[C@H](CO)[C@@H](O)[C@H](O)[C@H]2O)[C@H]1OC(=O)[C@@H](C)CC` [MURUCOIDIN V], for which the “Ratio IC50” value in data set [1] is given as 142.5. The inhibition at 72 h, 25 µM in data set [2] was found to be 7.72%.
